Compound activity: PubChem, several laboratories
RGS4 inh = RGS4 inhibitors, primary screen, cell-based, HEK293 M3R inducible RGS4, calcium flux | actives 0.45% (n = 310,000) | B-score at 10 µM | Fluo-4 calcium flux; active compounds read high; triggered by carbachol at its EC20 | AID 463165, 2010;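 active = B-score, a plate-corrected calcium signal, over three deviations above library mean, with baseline fluorescence within five deviations of library mean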;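 note: RGS4 expression induced by doxycycline in cells with stable M3 receptor; B-score is computed from the integrated fluorescence ratio over baseline after carbachol; higher B-score means a larger calcium signal and so more RGS4 inhibition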
Target sequence (P49798 whole entry, looked up): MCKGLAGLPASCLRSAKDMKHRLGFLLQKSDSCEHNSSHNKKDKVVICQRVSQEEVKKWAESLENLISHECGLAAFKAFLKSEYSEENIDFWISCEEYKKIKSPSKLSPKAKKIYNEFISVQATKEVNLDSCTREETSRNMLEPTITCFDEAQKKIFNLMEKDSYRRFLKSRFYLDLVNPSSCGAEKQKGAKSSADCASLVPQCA
RGS4 pot = RGS4 potentiators or activators, primary screen, cell-based, HEK293 M3R inducible RGS4, calcium flux; carbachol calcium flux Fluo4; active compounds read low; B-score at 10 µM; actives 0.92% (n = 310,000);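 active = B-score of the integrated calcium signal more than 4 SD below the library mean, with starting fluorescence not abnormally high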;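 note: negative B-score means reduced calcium response which marks RGS4 activation or potentiation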
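System – HEK293 FlpIn-TREx cells, stable M3R, doxycycline-inducible RGS4 · Reagent – ECmax carbachol challenge · Times – compound preincubation 20 min at room temperature before agonist · Technique – Fluo4 fluorescence kinetic imaging of calcium · Measure – B score of integrated Fluo4 ratio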
MrgX1 PAM = positive allosteric modulators of MrgX1, primary screen, HEK293 cells, Fluo-4 calcium flux; B-score at 10 µM; actives 0.63% (n = 310,000); FDSS; active compounds read high; Mas-related G-protein coupled receptor member X1 (Homo sapiens), Q96LB2;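 active = plate-corrected calcium response at least 3 library SD above typical, normal starting fluorescence, not activating the receptor alone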;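 note: compound read alongside a low EC10 to EC30 dose of BAM8-22 agonist; peak minus trough fluorescence over baseline measured at the second addition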
Target sequence (Q96LB2 whole entry, looked up): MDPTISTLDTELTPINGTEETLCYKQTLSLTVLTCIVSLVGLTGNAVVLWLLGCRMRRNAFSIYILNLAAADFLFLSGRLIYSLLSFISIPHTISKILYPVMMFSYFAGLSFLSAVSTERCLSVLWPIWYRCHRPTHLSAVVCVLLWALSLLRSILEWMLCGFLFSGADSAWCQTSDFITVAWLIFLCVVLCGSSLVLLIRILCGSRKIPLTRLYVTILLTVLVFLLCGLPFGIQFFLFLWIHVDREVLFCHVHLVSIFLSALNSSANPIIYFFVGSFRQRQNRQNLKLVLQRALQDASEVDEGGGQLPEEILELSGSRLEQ
MrgX1 antag = antagonists of human MrgX1 receptor, primary screen, HEK293 cells, Fluo-4 calcium flux. Mas-related G-protein coupled receptor member X1 (Homo sapiens), Q96LB2. BAM8-22 antagonism; active compounds read low. B-score at 10 µM. actives 1.3% (n = 310,000);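 active = calcium-response B-score plate-corrected more than 3 library SD below zero, starting fluorescence within 5 deviations, no agonist response on first addition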;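 note: peak minus trough fluorescence over baseline after final BAM8-22 challenge near maximal dose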
MrgX1 agonist = agonists of human MrgX1 receptor, primary screen, HEK293 cells, Fluo-4 calcium flux; Mas-related G-protein coupled receptor member X1 (Homo sapiens), Q96LB2; Fluo-4 calcium fluorescence, agonist mode; active compounds read high; B-score at 10 µM; actives 0.44% (n = 310,000);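 active = calcium response B-score plate-corrected fluorescence ratio at least 3 library SD, with starting fluorescence B-score inside 5 SD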
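Material – MrgX1-expressing HEK293 cells · Input – 15,000 cells seeded per well · Dosing – compound as first of three additions · Times – overnight seeding, then 1 h dark dye loading · Measured by – kinetic Fluo-4 NW fluorescence of intracellular calcium · Read-out – B-scored fluorescence response ratio · Benchmarks – positive and negative control wells on each plate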
Lipid droplet = inhibitors of hepatocyte lipid droplet formation, primary screen, imaging, high-throughput imaging, BODIPY stain | AML12 mouse hepatocytes, oleate lipid droplets | inhibition, % at 6.5 µM | actives 0.4% (n = 240,000);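 active = lipid droplet intensity inhibited by at least 50%, with more than 500 cells counted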
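Assay system: AML12 mouse liver cells | Compound: 6.5 µM single-point dosing | Schedule: Overnight exposure | Technique: Fluorescence imaging, 20x objective, two fields per well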
RGS4 inh valid = enhanced carbachol calcium response, M3R/RGS4 cells, RGS4 inhibitor project, cell-based, validation screen, HEK293 M3R/RGS4, calcium flux | actives 65% (n = 1,700) | carbachol calcium Fluo-4 fluorescence; carbachol added at its EC20; 0 = buffer wells, 100 = carbachol control | calcium response, % at 10 µM | shares compounds with RGS4 inh | AID 492999, 2010;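 active = duplicate-averaged calcium response above the buffer-only control mean plus 5 SD of those controls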;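 note: integrated fluorescence ratio F max minus min over baseline F0; higher response in RGS4-induced cells means RGS4 inhibition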
RGS4 uninduced = carbachol calcium response in non-induced M3R cells, confirmation, counter-screen for RGS4 inhibitor project, cell-based, HEK293 M3R | shares compounds with RGS4 inh | carbachol calcium Fluo-4; submaximal (EC20) carbachol stimulus; buffer wells 0%, carbachol control wells 100% | activity (percent), % at 10 µM | actives 20% (n = 1,900) | AID 493000, 2010; call rule not given here;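 note: RGS4 induction absent so cells express M3R without RGS4; higher means more calcium signal and flags a non-specific hit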
M3R basal Ca ctr = second RGS4 inhibitor counter-screen in uninduced cells lacking carbachol; shares compounds with RGS4 inh; HEK293 M3R/RGS4 non-induced, Fluo-4 calcium, no carbachol; normalised: buffer wells 0%, carbachol wells 100%; calcium response (agonist-mode artifact), % at 10 µM; actives 22% (n = 1,900); AID 493001;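 active = duplicate-averaged calcium rise in uninduced cells above buffer wells' mean plus 5 SD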
Active calls of the source: *. Only some compounds are listed: those with a hit (about 3.8% of all), similar ones and a draw of the others.

Results for Cc1ccc(NC(=O)C(=Cc2ccc(C(=O)O)cc2)C(=O)Nc2ccc(C)cc2C)c(C)c1 ?
RGS4 inh: 11*; RGS4 pot: inactive; MrgX1 PAM: inactive; MrgX1 antag: inactive; MrgX1 agonist: inactive; Lipid droplet: 34; RGS4 inh valid: 18%*; RGS4 uninduced: inactive; M3R basal Ca ctr: inactive

Results for O=C(O)CCCC(=O)N1N=C(c2ccccc2)CC1c1ccc2c(c1)OCO2 (stereo not drawn) ?
RGS4 inh: inactive; RGS4 pot: inactive; MrgX1 PAM: inactive; MrgX1 antag: inactive; MrgX1 agonist: inactive; Lipid droplet: -13

How did CCC(Sc1nc2ncccc2[nH]1)C(=O)NC1CCC(C)CC1 (stereo not drawn) do in these assays?
RGS4 inh: inactive; RGS4 pot: inactive; MrgX1 PAM: inactive; MrgX1 antag: inactive; MrgX1 agonist: inactive; Lipid droplet: -8

What do the screens show for `COc1ccc(Cc2nc3ccc(C(=O)N4C[C@@H](C)O[C@@H](C)C4)cc3o2)cc1OC`?
RGS4 inh: inactive; RGS4 pot: inactive; MrgX1 PAM: inactive; MrgX1 antag: inactive; MrgX1 agonist: inactive; Lipid droplet: 12

Results for NC(=O)CC(NC(=O)Cc1ccc(Cl)cc1)c1ccc(NC2CCN(Cc3ccccc3)CC2)c([N+](=O)[O-])c1 (stereo not drawn) ?
RGS4 inh: inactive; RGS4 pot: inactive; MrgX1 PAM: inactive; MrgX1 antag: inactive; MrgX1 agonist: inactive; Lipid droplet: 0; RGS4 inh valid: inactive; RGS4 uninduced: inactive; M3R basal Ca ctr: inactive

What do the screens show for `CCOC(=O)[C@@H]1[C@H]2COc3ccccc3[C@H]2N2C(=O)N(c3ccc(C(F)(F)F)cc3)C(=O)[C@]12C`?
RGS4 inh: inactive; RGS4 pot: inactive; MrgX1 PAM: inactive; MrgX1 antag: inactive; MrgX1 agonist: inactive; Lipid droplet: -8; RGS4 inh valid: inactive; RGS4 uninduced: inactive; M3R basal Ca ctr: inactive

How did O=C(CSc1nncs1)Nc1nnc(-c2ccccc2)o1 do in these assays?
RGS4 inh: inactive; RGS4 pot: inactive; MrgX1 PAM: inactive; MrgX1 antag: inactive; MrgX1 agonist: inactive; Lipid droplet: 1

What do the screens show for `O=C(CSc1nnc(SCc2ccccc2Cl)s1)N/N=C/c1c[nH]c2ccccc12`?
RGS4 inh: 6.8*; RGS4 pot: inactive; MrgX1 PAM: inactive; MrgX1 antag: inactive; MrgX1 agonist: inactive; Lipid droplet: -31; RGS4 inh valid: 14%*; RGS4 uninduced: inactive; M3R basal Ca ctr: inactive

How did Nc1nnc(SCc2ccccc2Cl)s1 do in these assays?
RGS4 inh: inactive; RGS4 pot: inactive; MrgX1 PAM: inactive; MrgX1 antag: inactive; MrgX1 agonist: inactive; Lipid droplet: -3

What do the screens show for `CC(C)(C)OC(=O)N1CCC(c2cc(-c3cccs3)n[nH]2)CC1`?
RGS4 inh: 5*; RGS4 pot: inactive; MrgX1 PAM: inactive; MrgX1 antag: inactive; MrgX1 agonist: inactive; Lipid droplet: -12; RGS4 inh valid: 17%*; RGS4 uninduced: inactive; M3R basal Ca ctr: inactive

Results for O=C(CN(C(=O)CNS(=O)(=O)c1ccc(F)cc1)c1ccccc1F)NCc1ccco1 ?
RGS4 inh: 4.9*; RGS4 pot: inactive; MrgX1 PAM: inactive; MrgX1 antag: inactive; MrgX1 agonist: inactive; Lipid droplet: 0; RGS4 inh valid: inactive; RGS4 uninduced: inactive; M3R basal Ca ctr: inactive

Results for O=C(COc1ccc(Br)cc1)Nc1ccc(CN2CCOCC2)cc1 ?
RGS4 inh: inactive; RGS4 pot: inactive; MrgX1 PAM: inactive; MrgX1 antag: inactive; MrgX1 agonist: inactive; Lipid droplet: -7

What do the screens show for `CCOC(=O)c1c(-c2ccc(C)o2)csc1NC(=O)CSc1nnc(C)s1`?
RGS4 inh: inactive; RGS4 pot: inactive; MrgX1 PAM: inactive; MrgX1 antag: inactive; MrgX1 agonist: inactive; RGS4 inh valid: inactive; RGS4 uninduced: inactive; M3R basal Ca ctr: inactive

What do the screens show for `O=C1/C(=C\c2cccc(O)c2O)SC(=S)N1Cc1ccccc1`?
RGS4 inh: 8.4*; RGS4 pot: inactive; MrgX1 PAM: inactive; MrgX1 antag: inactive; MrgX1 agonist: inactive; Lipid droplet: -1; RGS4 inh valid: 18%*; RGS4 uninduced: inactive; M3R basal Ca ctr: inactive

Results for Cc1ccc2cc(CN(C(=O)c3ccco3)c3ccccc3C)c(=O)[nH]c2c1 ?
RGS4 inh: inactive; RGS4 pot: inactive; MrgX1 PAM: inactive; MrgX1 antag: inactive; MrgX1 agonist: inactive; RGS4 inh valid: inactive; RGS4 uninduced: inactive; M3R basal Ca ctr: inactive

What do the screens show for `Cc1ccc(NC(=O)CNC(=O)Cn2cnc3sc(C)c(C)c3c2=O)cc1F`?
RGS4 inh: 6.9*; RGS4 pot: inactive; MrgX1 PAM: inactive; MrgX1 antag: inactive; MrgX1 agonist: inactive; Lipid droplet: -4; RGS4 inh valid: 19%*; RGS4 uninduced: 48%*; M3R basal Ca ctr: inactive

What do the screens show for `COc1ccc(C(=O)/C=C/c2ccsc2)cc1CSCC(=O)O`?
RGS4 inh: 5*; RGS4 pot: inactive; MrgX1 PAM: inactive; MrgX1 antag: inactive; MrgX1 agonist: inactive; Lipid droplet: 6; RGS4 inh valid: 10%*; RGS4 uninduced: inactive; M3R basal Ca ctr: inactive

How did O=P(c1ccccc1)(c1ccccc1)c1nc(-c2ccc(Cl)cc2)oc1N1CCOCC1 do in these assays?
RGS4 inh: inactive; RGS4 pot: inactive; MrgX1 PAM: inactive; MrgX1 antag: inactive; MrgX1 agonist: inactive; Lipid droplet: -19

Results for CC1=NNC(=O)C1CCC(=O)N/N=C/C(Br)=C/c1ccccc1 (stereo not drawn) ?
RGS4 inh: inactive; RGS4 pot: inactive; MrgX1 PAM: inactive; MrgX1 antag: inactive; MrgX1 agonist: inactive; Lipid droplet: -2

Results for Cc1noc(NS(=O)(=O)c2ccc(N/C=C/C(=O)c3ccncc3)cc2)c1C ?
RGS4 inh: inactive; RGS4 pot: inactive; MrgX1 PAM: inactive; MrgX1 antag: inactive; MrgX1 agonist: inactive; Lipid droplet: 7; RGS4 inh valid: inactive; RGS4 uninduced: inactive; M3R basal Ca ctr: inactive
